According to ChEMBL document CHEMBL1126626, “Synthesis and pharmacological evaluation of (nitrooxy)alkyl apovincaminates” (1993):

Legend:
Canis familiaris [1] = test: Effect on femoral blood flow (FBF) was studied, after intra arterial administration in anesthetized dogs relative to vinpocetine; assay type: functional, Canis lupus familiaris
Procedure, shortened: (§1)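 Compounds were given intraarterially to anesthetized dogs. Dose-response curves were built from peak response values. Potency was expressed as a ratio to vinpocetine, set at 1.0.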

Canis familiaris [2] = test: Effect on vertebral blood flow (VBF) was studied, after intra arterial administration in anesthetized dogs relative to vinpocetine; assay type: functional, Canis lupus familiaris; procedure, shortened: as §1

Row | SMILES | Potency ratio (Canis familiaris [1]) | Potency ratio (Canis familiaris [2])
1 | CC[C@@]12C=C(C(=O)OCCO[N+](=O)[O-])n3c4c(c5ccc(Br)cc53)CCN(CCC1)[C@H]42 | 0.36 | 0.58
2 | CC[C@@]12C=C(C(=O)OCCCCO[N+](=O)[O-])n3c4c(c5ccccc53)CCN(CCC1)[C@H]42 | 1.63 | 1.25
3 | CC[C@]12CCCN3CCc4c(n(c5cc(Br)ccc45)[C@@](O)(C(=O)OC)C1)[C@@H]32 [BROVINCAMINE] | 0.28 | 0.17
4 | CC[C@@]12C=C(C(=O)OCCCCCCCO[N+](=O)[O-])n3c4c(c5ccccc53)CCN(CCC1)[C@H]42 | 0.67 | 0.82
5 | CC[C@@]12C=C(C(=O)OCCCCCCCCCO[N+](=O)[O-])n3c4c(c5ccccc53)CCN(CCC1)[C@H]42 | 0.15 | 0.33
6 | CC[C@@]12C=C(C(=O)OCCCO[N+](=O)[O-])n3c4c(c5ccccc53)CCN(CCC1)[C@H]42 | 1.91 | 1.85
7 | CC[C@@]12C=C(C(=O)OCCCCCCCCCCO[N+](=O)[O-])n3c4c(c5ccccc53)CCN(CCC1)[C@H]42 | 0.16 | 0.48
8 | CC[C@@]12C=C(C(=O)OCCCCCCCCCCCO[N+](=O)[O-])n3c4c(c5ccccc53)CCN(CCC1)[C@H]42 | 0.38 | 0.33
9 | CC[C@@]12C=C(C(=O)OCCCCCO[N+](=O)[O-])n3c4c(c5ccccc53)CCN(CCC1)[C@H]42 | 1.07 | 1.09
10 | CC[C@@]12C=C(C(=O)OCCO[N+](=O)[O-])n3c4c(c5ccccc53)CCN(CCC1)[C@H]42 | 4.72 | 3.83
11 | CCOC(=O)C1=C[C@]2(CC)CCCN3CCc4c(n1c1ccccc41)[C@@H]32 [VINPOCETINE] | 1 | 1
12 | CC[C@@]12C=C(C(=O)OCCCCCCO[N+](=O)[O-])n3c4c(c5ccccc53)CCN(CCC1)[C@H]42 | 0.84 | 0.99
13 | CC[C@@]12C=C(C(=O)OCCCCCCCCO[N+](=O)[O-])n3c4c(c5ccccc53)CCN(CCC1)[C@H]42 | 0.34 | 0.35
